Screens (PubChem)
Jurkat NFkB inh: inhibitors of the PMA/ionomycin-induced NF-kB reporter in Jurkat cells; PMA/ionomycin-induced NF-kB luciferase reporter, luminescence; inhibition, % at 4 µM; 330,000 tested, 0.53% active; AID 435003; in the data active = inhibition above about 50%
NR2E3 ag-1: NR2E3 (human) agonism. GST-NR2E3/biotin-RetCOR TR-FRET, 1536-well. inhibition of corepressor binding, % at 4.78 µM. 320,000 tested, 0.12% active. AID 2300;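 active = percent inhibition above the cutoff of mean plus 3 SD of all tested compounds, set per screening campaign, cut at about 20% in these data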
Target sequence (Q9Y5X4 whole entry, looked up): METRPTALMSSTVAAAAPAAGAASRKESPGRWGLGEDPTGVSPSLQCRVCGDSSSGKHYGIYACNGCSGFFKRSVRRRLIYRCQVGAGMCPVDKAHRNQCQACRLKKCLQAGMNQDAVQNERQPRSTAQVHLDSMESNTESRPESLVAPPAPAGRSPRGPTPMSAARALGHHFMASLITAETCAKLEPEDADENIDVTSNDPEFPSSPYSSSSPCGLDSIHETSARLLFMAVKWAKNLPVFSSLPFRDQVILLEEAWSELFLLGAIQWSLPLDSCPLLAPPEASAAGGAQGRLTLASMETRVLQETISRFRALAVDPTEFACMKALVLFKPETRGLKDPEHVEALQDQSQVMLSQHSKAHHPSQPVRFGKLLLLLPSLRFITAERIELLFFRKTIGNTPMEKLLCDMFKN
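Material: NR2E3–RetCOR corepressor complex / Incubation: Compound–protein incubation for 5 h at 4 °C / Dosing: compound at 4.8 µM, single dose / Detection: time-resolved FRET / Benchmarks: high control biotin, low control 0.6% DMSO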
aDG glyco up: alpha-DG glycosylation activation; Pro5-aDG cells, alpha-DG glycosylation AlphaScreen (IIH6); 0% Pro5, 100% B10-LARGE cell signal; activation, % at 10 µM; 360,000 tested, 0.22% active; AID 624168;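 active = activation of at least 8% versus controls, or a plate z-score of at least 8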;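 also: Pro5 are CHO cells carrying HIG-tagged alpha-DG that lacks glycosylation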
MPTP inh: permeability transition pore inhibition. isolated mouse mitochondria, Ca2+ swelling absorbance, 30 min. inhibition, % at 10 µM. 360,000 tested, 1.4% active. AID 602449;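 active = inhibition of 50% or more, scaled per plate between neutral and stimulator controls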
NR2E3 ag-2: activates human NR2E3 receptor; Q9Y5X4; CHO-S Gal4-NCOR/VP16-NR2E3 two-hybrid, luciferase; inhibition of corepressor binding, % at 3.98 µM; 360,000 tested, 0.35% active; AID 602229;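 active = inhibition above the mean of all tested compounds plus 3 SD, cut at about 70% in these data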;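 also: higher means lower luciferase signal from less NR2E3 corepressor binding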
697 NFkB inh: inhibitors of the PMA/ionomycin-induced NF-kB reporter in 697 B cells. AID 435022. 330,000 tested, 0.33% active. 697 B-cell NF-kB luciferase reporter, 16 h. inhibition, % at 4 µM; in the data active = inhibition above about 35%
NR2E3 ag confirm: confirmation of human NR2E3 nuclear receptor agonists; AID 2379; activation (reported as inhibition), % at 3.98 µM; cell-free NR2E3 corepressor release, TR-FRET, 5 h; shares compounds with NR2E3 ag-1; 360 tested, 39% active; in the data active = activation above about 20%
PPARg-NCOR2 ag: counter-screen for NR2E3 agonists: human PPARgamma-NCOR2 interaction agonists. shares compounds with NR2E3 ag-1. TR-FRET PPARg-NCOR2 coregulator interaction, biochemical. inhibition, % at 3.98 µM. 360 tested, 45% active. AID 504787; in the data active = inhibition above about 20%
A number is an active result; – = inactive; · = no result given. Most compounds without a hit are left out; they make up all but 2.4% or so of the library.

SMILES	Jurkat NFkB inh	NR2E3 ag-1	aDG glyco up	MPTP inh	NR2E3 ag-2	697 NFkB inh	NR2E3 ag confirm	PPARg-NCOR2 ag
NC(=O)c1cc([N+](=O)[O-])ccc1NCc1cccc(N)c1	–	–	–	–	–	–	·	·
COC(=O)c1cc(C)nc2c1C(=O)C(=O)C=C2N1CCOCC1	–	38.4	–	–	–	–	43.4	57.1
COCCCN1C(=O)C(O)=C(C(=O)c2ccco2)C1c1ccccc1 (stereo not given)	–	21.6	–	–	–	–	–	–
O=C(CN1C(=O)c2ccccc2C1=O)c1ccccc1	–	–	–	–	–	–	·	·
CC1CCN(CCCCOc2ccc([N+](=O)[O-])cc2)CC1	–	–	–	–	–	–	·	·
CCC1(C)Cc2ccccc2-c2[nH]c(=S)[nH]c(=O)c21 (stereo not given)	–	31.2	–	–	–	–	19.6	–
CCOc1ccc(CCNC(=O)Cn2ncn3nc(-c4ccc(OC)cc4)cc3c2=O)cc1	–	–	–	–	–	–	·	·
N#C/C(=C(/O)COC(=O)c1ccc(O)cc1)c1nc2ccccc2[nH]1	–	–	–	–	–	–	·	·
CN(C)c1cccc(C(=O)Nc2nc3ccccc3[nH]2)c1	–	–	–	–	–	–	·	·
CCOc1ccc(NC(=S)Nc2ccc(OCC)cc2)cc1	–	–	–	–	–	–	·	·
O=C(C1=C(O)C(=O)N(CCc2ccccc2)C1c1cccnc1)c1ccco1 (stereo not given)	–	25.4	–	–	–	–	–	23.1
Cc1cc(C)c(OCC(=O)Nc2ccc3c(c2)OCO3)cc1C	–	29.4	–	–	–	–	–	–
C[C@@H]1NC(=O)N[C@@H]1CCCCCC(=O)O	–	76.3	–	–	–	–	77.3	72.3
O=S(=O)(Nc1cccc2ccccc12)c1cccs1	–	–	–	–	–	–	·	·
Cc1onc(-c2ccccc2)c1C(=O)NNC(=S)NC(=O)c1ccc2c(c1)OCO2	–	–	–	–	–	–	·	·
Cc1cccc(C)c1NC(=O)COc1ccccc1C(=O)Nc1ccc(Br)cn1	–	43.6	–	–	–	–	41.6	48.8
Cc1sc2nc(SCC(=O)NCc3ccco3)n(Cc3ccccc3)c(=O)c2c1C	–	37.7	–	–	–	–	–	–
CCNC(=S)Nc1nc2c(cc1C(=O)OCC)CCCC2	–	21.3	–	–	–	–	26.7	19.9
O=C(/C=C/c1ccco1)NC(=S)Nc1ccc(C(=O)O)cc1	–	19.8	–	–	–	–	–	–
C/C(=N/NC(=O)c1ccc(C)nc1)c1ccc2c(c1)CCCC2	–	–	–	–	–	–	·	·
O=C(NCc1cc2ccccc2[nH]1)c1ccccc1F	–	–	–	–	–	–	·	·
CN(C(=O)c1ccc(NC(=O)Cc2ccc(NC(=O)C3CCN(C(=O)C4CCCCC4)CC3)cc2)cc1)C1CC1	–	19.6	–	–	–	–	–	–
NC(=O)C1CCN(CC(=O)Nc2ccc(S(=O)(=O)N3CCOCC3)cc2)CC1	–	–	–	–	–	–	·	·
CCCCCn1c(NC(=O)c2ccco2)c(S(=O)(=O)c2ccc(C)cc2)c2nc3ccccc3nc21	–	20.5	–	–	–	–	–	41.7
CCc1ccc(-c2cc(C)no2)cc1S(=O)(=O)N1CCN(c2ccccc2OC)CC1	–	–	–	–	–	–	·	·
SMILES	Jurkat NFkB inh	NR2E3 ag-1	aDG glyco up	MPTP inh	NR2E3 ag-2	697 NFkB inh	NR2E3 ag confirm	PPARg-NCOR2 ag
C[C@@H]1CN([C@@H](C)CO)C(=O)c2cc(NC(=O)CCC(F)(F)F)ccc2O[C@H]1CN(C)S(=O)(=O)c1ccc(Cl)cc1	–	·	–	–	–	–	·	·
CN1C(=O)[C@H]2[C@@H](C3CC3)N3C(=O)CN(CC4CC4)C(=O)[C@@]3(C)[C@H]2C1=O	–	–	–	–	–	–	·	·
Cc1cccc(-c2nc(=S)c3c(n2Cc2ccco2)CCCC3)c1	–	27.6	–	–	–	–	–	–
CCc1cc(=O)oc2cc(C)cc(O)c12	–	–	–	–	–	–	·	·
COc1ccc(NC(=O)CCNS(=O)(=O)c2cc(Br)ccc2Br)cc1S(N)(=O)=O	–	23.4	–	–	–	–	–	–
O=C(O)c1cc(-c2ccco2)nc2ccc(Br)cc12	–	34.1	–	–	–	–	26.1	29.5
O=S(=O)(Nc1cccnc1)c1ccc(Br)c2ccccc12	–	30.5	–	–	–	–	–	20.8
O=c1[nH]c(CN2CCN(c3ncccn3)CC2)nc2c(Br)cc(Br)cc12	–	26.8	–	–	–	–	–	24.6
CCCCC1=CC2=C(c3ccco3)C(=O)C(C)(OC(=O)c3ccc(OC)cc3)C(=O)C2=CN1Cc1ccc2c(c1)OCO2 (stereo not given)	–	23.0	–	–	–	–	–	–
Cc1cccc(C)c1NC(=O)CCCCCC1NC(=O)NC1C (stereo not given)	–	47.4	–	–	–	–	34.9	–
S=c1[nH]nc(Cn2cnc3ccccc32)n1-c1ccccc1Cl	–	–	–	–	–	–	·	·
CN(c1ccccc1)c1ncccn1	–	–	–	–	–	–	·	·
CC(C)N(C(=O)Nc1ccc2nsnc2c1)C(C)C	–	38.2	·	·	·	–	–	–
O=C(NN1C(=O)/C(=C/C=C/c2ccco2)SC1=S)c1ccncc1	–	24.6	–	–	–	–	–	–
Cc1ccc(S(=O)(=O)N2CCCN(C(=O)c3ccc(-n4cccn4)cc3)CC2)cc1	–	–	–	–	–	–	·	·
O=C(C=C1CCN(c2ncc(C(F)(F)F)cc2Cl)CC1)NNC(=O)Nc1ccccc1	–	–	–	–	–	–	·	·
CC1NC(=O)NC1CCCCCC(=O)NCCc1ccccc1 (stereo not given)	–	68.5	–	–	–	–	75.2	70.1
O=C1NCCCCC1NS(=O)(=O)c1ccc(Cl)cc1 (stereo not given)	–	–	–	–	–	–	·	·
O=C(C1=C(O)C(=O)N(CCCn2ccnc2)C1c1ccc(F)cc1)c1ccco1 (stereo not given)	–	36.2	–	–	–	–	–	–
COCCCN1C(=O)C(O)=C(C(=O)c2ccc(C)o2)C1c1cccc(Br)c1 (stereo not given)	–	44.9	–	–	–	–	20.0	19.8
Cn1c(=S)[nH]c2c(c1=O)C(C)(C)Cc1ccccc1-2	·	38.8	–	–	–	·	41.4	34.8
CN1CCN(CC(=O)N/N=C\c2c[nH]c3ccccc23)CC1	–	29.7	·	·	·	–	–	–
